By AUC is commonly meant concentration integrated over time. A word on the Cmax: it is the maximum level reached in the sampled fluid or tissue. In general, half-life refers to the time in which the quantity being followed falls by half.

The values that follow come from publication PMC3658146 (Clinical cancer research : an official journal of the …, 2013).

The test system of one data set is tumor. The following applies: c.i.v. IdUrd; cited from earlier work.
The nature of data set [1]: Plasma pharmacokinetics after a single oral dose of IPdR. The data set is classed as in vivo, human (patients with advanced malignancies). A digest of the protocol:
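Patients received a single oral dose of 150, 300, 600, 1200 or 2400 mg, with one patient per level and 6 at 2400 mg. Blood was drawn pre-dose and at 5, 15, 30 min and 1, 2, 4, 10, 24 h, and plasma was kept at −80°C. After solvent deproteinization, IPdR, IdUrd, IP and IUra were measured by C18 LC–MS/MS. BrdUrd and BrUra served as internal standards, with calibration at 0.1–50 μM in control plasma.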

Another data set deals with anaplastic astrocytoma. The following applies: patients with anaplastic astrocytoma, radiation combined with IdUrd; cited from earlier work.
For data set [2] the following is noted: clinical, reason for c.i.v. infusion; cited from earlier work.
The nature of data set [3]: Urinary recovery of IPdR and metabolites after a single oral dose of IPdR. The following applies: patients receiving 2400 mg of IPdR. The data set is classed as in vivo, human (patients with advanced malignancies). The procedure, abridged: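 Urine was collected pre-dose and then at each void over 24 h, with volumes recorded and aliquots stored at −80°C. Samples underwent liquid–liquid extraction and LC–MS/MS for IPdR, IdUrd, IP and IUra, with BrdUrd and BrUra as internal standards. Calibration covered 0.1–50 μM in patient pre-dose urine. Samples above 50 μM were diluted 1:10 and reanalyzed. The quantitation limit was 0.1 μM for IPdR and IdUrd and 0.25 μM for IP and IUra.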

The next data set concerns ovarian cancer. The following applies: patients with ovarian cancer, intraperitoneal IdUrd; cited from earlier work.
The nature of data set [4]: Safety assessment for 14 days after a single oral dose of IPdR. The data set is classed as in vivo, human (patients with advanced malignancies). The following applies: single oral dose 150-2400 mg, 10 patients, 14 days follow-up. The procedure, abridged: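 After a single oral dose on day 1 (150–2400 mg), patients were followed for 14 days. Complete blood counts with differential and serum chemistries were done at baseline, day 2 and day 14, with grading by CTCAE v4.0. Significant toxicity was defined as a drug-related event within 14 days at grade ≥2 non-hematologic (excluding correctable electrolytes), grade ≥2 thrombocytopenia, or grade ≥3 anemia/leucopenia/neutropenia. Each next patient enrolled only after the prior one completed 2 weeks.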

For data set [5] the following is noted: athymic mice, ≤ 1500 mg/kg/day for 6 to 14 days; cited from earlier work.
The conditions of data set [6]: rats, oral IPdR, sustained for at least 6 hours; cited from earlier work.
For data set [7] the following is noted: rats, for 28 days; cited from earlier work.
For data set [8] the following is noted: mice, oral IPdR, sustained for at least 6 hours; cited from earlier work.
Data set [9] concerns dihydropyrimidine dehydrogenase. The following applies: stated without reference; cited from earlier work.

“And” between values parts separate entries of the source, which are not always exact repeats. Equal values may be shown once. Read-outs that look alike come from different tables or passages of the source.

As to `O=c1[nH]c(=O)n([C@H]2C[C@H](O)[C@@H](CO)O2)cc1I` [IdUrd, 5-iodo-2′-deoxyuridine, reference compound], the “patients with tumor shrinkage” value in the data set with tumor is recorded as 6 out of 11. In addition, the AUC worked out at 1.7 µM·h in [1] (human, plasma, po, 150 mg); 0.3 µM·h in data set [1] (human, plasma, po, 300 mg); 3.2 µM·h in data set [1] (human, plasma, po, 600 mg); 4.7 µM·h in data set [1] (human, plasma, po, 1200 mg); 12.2 µM·h in [1] (human, plasma, po, 2400 mg). Further, the Cmax in data set [1] (human, plasma, po, 150 mg) is 800 nM; in data set [1] (human, plasma, po, 300 mg), 300 nM; in data set [1] (human, plasma, po, 600 mg), 1800 nM; in data set [1] (human, plasma, po, 1200 mg), 2100 nM; in data set [1] (human, plasma, po, 2400 mg), 4000 nM. Besides, the half-life in data set [1] (human, plasma, po, 2400 mg) is 1.5 h; in data set [2] it was “in the order of minutes”. For the same compound, the “time of peak IdUrd plasma level after IPdR administration” value in [1] (single oral IPdR 2400 mg, 6 patients, mean ± SD) was determined as 1.67 ± 1.21 h. In addition, the median survival with anaplastic astrocytoma was 3.2 years. In addition, the “patients surviving at 5 years” value in the data set with anaplastic astrocytoma is 33%. Further, the “detection in urine samples” value in [3] is recorded as “detectable”. The effect on ascites entry with ovarian cancer is given as “disappearance of ascites”.

As to `O=c1ncc(I)cn1[C@H]1C[C@H](O)[C@@H](CO)O1` [IPdR, 5-iodo-2-pyrimidinone-2′-deoxyribose], in data set [4], the drug-related adverse events entry is listed as “no drug-related adverse events”. Further, the “toxicities after daily oral doses” value in [5] is “no significant toxicities”. Moreover, the “plasma concentrations of IPdR” value in data set [6] and in data set [8] was greater than 100000 nM throughout. Moreover, the “tolerable dose for repeat dose studies” value in data set [7] is listed as 2000 mg/kg/day. Also, the “IPdR AUC” value came out at 3.4 μM-hr in data set [1] (plasma, single oral IPdR 150 mg, one patient); 8.3 μM-hr in data set [1] (plasma, single oral IPdR 600 mg, one patient); 0.7 μM-hr in data set [1] (plasma, single oral IPdR 1200 mg, one patient); 15.6 μM-hr in data set [1] (plasma, single oral IPdR 2400 mg, mean of 6 patients). The Cmax in data set [1] (read-out: IPdR Cmax, plasma, single oral IPdR 150 mg, one patient) is 600 nM; in [1] (read-out: IPdR Cmax, plasma, single oral IPdR 600 mg, one patient), 930 nM; in [1] (read-out: IPdR Cmax, plasma, single oral IPdR 1200 mg, one patient) it was 950 nM; in data set [1] (read-out: IPdR Cmax, plasma, single oral IPdR 2400 mg, mean of 6 patients), 4300 nM. Besides, the “dose recovered in urine over 24 hours” value in [3] (IPdR and metabolites) is “Twelve”. In data set [3], the “detection in urine samples” value was “detectable”.

For the compound `O=c1ncc(I)c[nH]1` [IP, 5-iodo-2-pyrimidinone], the “detection in urine samples” value in data set [3] is on record as “detectable”.

Regarding `O=c1[nH]cc(I)c(=O)[nH]1` [IUra, 5-iodouracil], the “effect on the enzyme dihydropyrimidine dehydrogenase” value in data set [9] is “inhibits”. Besides, in data set [1] (human, plasma, oral, 2400 mg), the concentration at 10 hours is roughly 100000 nM. In addition, the exposure (AUC) in data set [1] (human, plasma, po, 150 mg) was determined as 1 µM·h; in [1] (human, plasma, po, 300 mg), 4.5 µM·h; in data set [1] (human, plasma, po, 600 mg) it was 17.2 µM·h; in data set [1] (human, plasma, po, 1200 mg), 103 µM·h; in [1] (human, plasma, po, 2400 mg), 1060 µM·h. In addition, the Cmax in [1] (human, plasma, po, 150 mg) amounted to 200 nM; in data set [1] (human, plasma, po, 300 mg), 800 nM; in [1] (human, plasma, po, 600 mg) it was 4500 nM; in data set [1] (human, plasma, po, 1200 mg) it was 34200 nM; in data set [1] (human, plasma, po, 2400 mg) it was 133000 nM. The “time of peak IUra plasma level post IPdR administration” value in data set [1] (single oral IPdR 2400 mg) is 3.3 ± 1.0 hours and 3.3 (± 1.0) hours. Moreover, the “detection in urine samples” value in [3] was “detectable”. Also, the “share of the metabolites measured in urine” value in [3] (24 hours) is 90 ± 13%.
